Assay results from BindingDB's records for doi:10.1016/j.bmc.2010.01.049 (Glaxosmithkline, 2010).
Structures can show the parent of a compound that is named as a salt.

What was measured:
Melanocortin receptor 4 = Melanocortin receptor 4 (Homo sapiens, UniProt P32245); test: Agonist activity at human MC4R expressed in CHO cells after 4 hrs by luciferase reporter gene assay
Outline: (§1)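 CHO-6xCRE-luc+ cells expressing the human receptor, plated at 4000 cells/well in DMEM/F12 with 10% FBS 48 h before assay. Switched to serum-free medium 16 h before compound addition, then incubated 4 h at 37 °C. Luciferase read after 10 min dark adaptation. Activity expressed as % of fold stimulation by 1 × 10^-7 M NDP-aMSH (duplicate control wells).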

[1] = biological target: Melanocyte-stimulating hormone receptor (Homo sapiens, UniProt Q01726); test: Agonist activity at human MC1R expressed in CHO cells after 4 hrs by luciferase reporter gene assay; outline: as §1
Melanocyte-stimulating hormone receptor, sequence (Q01726 whole entry): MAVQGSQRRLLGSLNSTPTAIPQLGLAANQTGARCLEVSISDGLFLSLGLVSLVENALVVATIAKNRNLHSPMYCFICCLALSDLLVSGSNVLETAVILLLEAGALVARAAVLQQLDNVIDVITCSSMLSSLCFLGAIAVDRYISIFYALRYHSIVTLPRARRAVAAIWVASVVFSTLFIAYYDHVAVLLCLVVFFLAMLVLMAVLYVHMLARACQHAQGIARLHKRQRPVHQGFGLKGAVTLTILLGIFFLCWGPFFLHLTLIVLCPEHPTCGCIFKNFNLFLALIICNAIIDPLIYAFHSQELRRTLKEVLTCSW

Melanocortin receptor 4, sequence (P32245 whole entry): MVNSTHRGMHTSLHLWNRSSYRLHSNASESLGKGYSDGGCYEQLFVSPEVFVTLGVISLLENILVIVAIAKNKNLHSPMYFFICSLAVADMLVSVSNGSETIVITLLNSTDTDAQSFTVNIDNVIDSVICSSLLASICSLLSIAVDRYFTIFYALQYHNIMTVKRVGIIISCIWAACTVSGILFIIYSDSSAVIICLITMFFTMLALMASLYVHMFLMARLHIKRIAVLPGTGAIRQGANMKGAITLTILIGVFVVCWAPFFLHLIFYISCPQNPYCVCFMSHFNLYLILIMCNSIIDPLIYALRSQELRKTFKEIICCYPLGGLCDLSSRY

Row | EC50 (Melanocortin receptor 4) | EC50 [1] | SMILES
1 | > 31.6 µM | > 31.6 µM | COc1ccc(N(C(=O)CN2C=CN(c3ccccc3)C(=O)C(Cc3nn(C)c4ccccc34)C2=O)C(C)C)cc1 (racemic) [(+/-)-N-(1-methylethyl)-2-{6-[(1-methyl-1H-indazol-3-yl)methyl]-5,7-dioxo-4-phenyl-4,5,6,7-tetrahydro-1H-1,4-diazepin-1-yl}-N-[4-(methyloxy)phenyl]acetamide]
2 | > 31.6 µM | > 31.6 µM | COc1ccc(N(C(=O)CN2C=CN(C3CCCCC3)C(=O)C(Cc3n[nH]c4ccccc34)C2=O)C(C)C)cc1 (racemic) [(+/-)-2-[4-Cyclohexyl-6-(1H-indazol-3-ylmethyl)-5,7-dioxo-4,5,6,7-tetrahydro-1H-1,4-diazepin-1-yl]-N-(1-methylethyl)-N-[4-(methyloxy)phenyl]acetamide trifluoroacetate]
3 | > 31.6 µM |  | CC(C)N(C(=O)CN1C=CN(C)C(=O)C(Cc2n[nH]c3cc(F)ccc23)C1=O)c1ccc(F)cc1 (racemic) [(+/-)-2-{6-[(6-Fluoro-1H-indazol-3-yl)methyl]-4-methyl-5,7-dioxo-4,5,6,7-tetrahydro-1H-1,4-diazepin-1-yl}-N-(4-fluorophenyl)-N-(1-methylethyl)acetamide]
4 | > 31.6 µM |  | COc1ccc(N(C(=O)CN2C=CN(Cc3ccccc3)C(=O)C(Cc3n[nH]c4ccccc34)C2=O)C(C)C)cc1 (racemic) [(+/-)-2-[6-(1H-Indazol-3-ylmethyl)-5,7-dioxo-4-(phenylmethyl)-4,5,6,7-tetrahydro-1H-1,4-diazepin-1-yl]-N-(1-methylethyl)-N-[4-(methyloxy)phenyl]acetamide]
5 | > 31.6 µM |  | CC(C)N(C(=O)CN1C=CN(c2ccccc2)C(=O)C(Cc2n[nH]c3ccccc23)C1=O)c1ccc(N2CCOCC2)cc1 (racemic) [(+/-)-2-[6-(1H-Indazol-3-ylmethyl)-5,7-dioxo-4-phenyl-4,5,6,7-tetrahydro-1H-1,4-diazepin-1-yl]-N-(1-methylethyl)-N-[4-(4-morpholinyl)phenyl]acetamide]
6 | > 31.6 µM | > 31.6 µM | COc1ccc(N(C(=O)CN2C=CN(C3CCCCC3)C(=O)C(Cc3ccccc3)C2=O)C(C)C)cc1 (racemic) [(+/-)-2-[4-Cyclohexyl-5,7-dioxo-6-(phenylmethyl)-4,5,6,7-tetrahydro-1H-1,4-diazepin-1-yl]-N-(1-methylethyl)-N-[4-(methyloxy)phenyl]acetamide]
7 | > 31.6 µM |  | CC(C)N(C(=O)CN1C=CN(c2ccccc2)C(=O)C(Cc2n[nH]c3ccccc23)C1=O)c1ccc(O)cc1 (stereo unspecified)
8 |  | > 31.6 µM | CC(C)N(C(=O)CN1C=CN(c2ccccc2)C(=O)[C@@H](Cc2n[nH]c3ccccc23)C1=O)c1ccccc1
